# pIC50: −log10 of the molar value. Active and inactive are the calls of the source. The rule behind the calls is not given here.
# Experiments:
# [1] = molecular target: T1, Phosphatidylinositol 4,5-bisphosphate 3-kinase catalytic subunit alpha isoform (Homo sapiens, UniProt P42336); assay: Inhibition of PI3Kalpha (unknown origin) using PIP2 as substrate measured after 1 hr by Kinase-Glo luminescent assay
# MCF7 = assay: Antiproliferative activity against human MCF7 cells assessed as reduction in cell viability after 48 hrs by CCK8 assay; assay type: functional, cell-based; details: MCF7, 48 h
# In short: (§1)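 Cells were seeded at 5000/well and grown 24 h at 37 °C, 5% CO2. They were then exposed 48 h to compound diluted from DMSO into medium (final DMSO <0.4%). CCK-8 was added for 1 h and absorbance read at 540 nm. IC50 came from the viability vs concentration (nM) curve, in triplicate.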
# U-87 MG [2] = assay: Antiproliferative activity against human U87MG cells assessed as reduction in cell viability after 48 hrs by CCK8 assay; assay type: functional, cell-based, U-87MG ATCC; in short: as §1
# PC-3 = assay: Antiproliferative activity against human PC3 cells assessed as reduction in cell viability after 48 hrs by CCK8 assay; assay type: functional, cell-based; details: PC-3, 48 h; in short: as §1
# SK-OV-3 [3] = assay: Antiproliferative activity against human SKOV3 cells assessed as reduction in cell viability after 48 hrs by CCK8 assay; assay type: functional, cell-based; details: SK-OV-3, 48 h; in short: as §1
# [4] = molecular target: T2, Serine/threonine-protein kinase mTOR (Homo sapiens, UniProt P42345); assay: Inhibition of mTOR (unknown origin) using ULight-4E-BP1 peptide substrate measured after 1 hr by Lance Ultra assay
# In short: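 mTOR (10 nM final) was reacted with ULight-4E-BP1 peptide (50 nM final) and ATP in kinase buffer for 1 h at room temperature.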
# [5] = Cmax in Beagle dog at 1 mg/kg, po administered as single dose via gavage; assay type: ADME, organism-based, Canis lupus familiaris; parameters: dose 1 mg/kg, route oral; details: in vivo
# In short: (§2)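 Three male Beagle dogs (9–10 months, 9–10 kg) given 1 mg/kg by oral gavage as a solution in physiological saline with 5% DMSO. Blood was drawn at 0.25–24 h and spun within 1 h (1000 × g, 4 °C, 15 min). Plasma was stored at -20 °C. t1/2 and AUC0–24 were obtained by model-independent analysis, and Cmax and MRT directly from the plasma concentration–time data.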
# Mus musculus = assay: Toxicity in Balb/c mouse xenografted with human U87MG cells assessed as body weight loss at 3 to 30 mg/kg, ig administered daily for 10 days measured twice every 3 days during compound dosing; assay type: organism-based; details: in vivo, po
# In short: (§3)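 Female BALB/c nude mice (6–7 weeks, 16–20 g, SPF, 5 groups of 5) were implanted subcutaneously with 5×10^6 U87MG cells. At 100–150 mm³ they were randomized and dosed intragastrically once daily for 10 days. Body weight was recorded twice every 3 days. Tumor volume was taken as V = 1/2ab² (a length, b width).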
# [6] = molecular target: T1, Phosphatidylinositol 4,5-bisphosphate 3-kinase catalytic subunit alpha isoform; assay: Inhibition of PI3Kalpha in human U87MG cells assessed as reduction in AKT phosphorylation at S473 residue at 2 nM after 24 hrs by Western blot analysis relative to control; assay type: cell-based
# In short: (§4)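 U87MG cells were treated at indicated concentrations for 24 h at 37 °C, then lysed in RIPA with protease/phosphatase inhibitors and 1 mM PMSF. Lysates were run on SDS–PAGE and PVDF blots probed overnight at 4 °C for AKT, pAKT Ser473, pAKT Thr308, S6RP and pS6RP Ser235/236. HRP secondary was used with chemiluminescent detection.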
# [7] = Half life in Beagle dog at 1 mg/kg, po administered as single dose via gavage; assay type: ADME, organism-based, Canis lupus familiaris; details: in vivo; in short: as §2
# [8] = AUC (0 to 24 hrs) in Beagle dog at 1 mg/kg, po administered as single dose via gavage; assay type: ADME, organism-based, Canis lupus familiaris; parameters: time < 24 hr, dose 1 mg/kg, route oral; details: in vivo; in short: as §2
# [9] = molecular target: T1, Phosphatidylinositol 4,5-bisphosphate 3-kinase catalytic subunit alpha isoform; assay: Inhibition of PI3Kalpha in human U87MG cells assessed as reduction in AKT phosphorylation at S473 residue at 20 to 200 nM after 24 hrs by Western blot analysis relative to control; assay type: cell-based; in short: as §4
# [10] = Half life in pooled human liver microsomes at 50 uM pretreated for 5 mins followed by NADPH addition and measured after 120 mins by HPLC analysis; assay type: ADME, microsome
# In short: (§5)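 Pooled adult male and female human liver microsomes at 1 mg/mL in 0.1 M Tris-HCl pH 7.4, with test compound at 50 μM final. Mixtures were preincubated 5 min at 37 °C, then started with NADPH regenerating system. Reactions were stopped at 120 min with cold methanol, centrifuged, and analysed by HPLC.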
# [11] = molecular target: T1, Phosphatidylinositol 4,5-bisphosphate 3-kinase catalytic subunit alpha isoform; assay: Inhibition of PI3Kalpha in human U87MG cells assessed as reduction in AKT phosphorylation at T308 residue at 20 to 200 nM after 24 hrs by Western blot analysis relative to control; assay type: cell-based; in short: as §4
# [12] = molecular target: T1, Phosphatidylinositol 4,5-bisphosphate 3-kinase catalytic subunit alpha isoform; assay: Inhibition of PI3Kalpha in human U87MG cells assessed as reduction in S6 phosphorylation at Ser235/236 after 24 hrs by Western blot analysis; assay type: cell-based; in short: as §4
# U-87 MG [13] = assay: Antitumor activity against human U87MG cells xenografted in Balb/c mouse assessed as tumor growth inhibition at 10 mg/kg, ig administered daily for 10 days relative to control; assay type: functional, U-87MG ATCC; details: po, 240 h, read-out: TGI; in short: as §3
# U-87 MG [14] = assay: Antitumor activity against human U87MG cells xenografted in ig dosed Balb/c mouse assessed as tumor growth inhibition administered daily for 10 days; assay type: functional, organism-based; details: U-87MG ATCC; in short: as §3
# U-87 MG [15] = assay: Antitumor activity against human U87MG cells xenografted in Balb/c mouse assessed as tumor growth inhibition at 3 mg/kg, ig administered daily for 10 days relative to control; assay type: functional, U-87MG ATCC; details: po, 240 h, read-out: TGI; in short: as §3
# SK-OV-3 [16] = assay: Potency index, ratio of AZD8055 IC50 to test compound IC50 for human SKOV3 cells; assay type: functional
# [17] = molecular target: T1, Phosphatidylinositol 4,5-bisphosphate 3-kinase catalytic subunit alpha isoform; assay: Potency index, ratio of AZD8055 IC50 to test compound IC50 for PI3Kalpha (unknown origin)
# [18] = Unbound clearance in pooled human liver microsomes at 50 uM pretreated for 5 mins followed by NADPH addition and measured after 120 mins by HPLC analysis; assay type: ADME, microsome; details: 2 h; in short: as §5
# U-87 MG [19] = assay: Antitumor activity against human U87MG cells xenografted in Balb/c mouse assessed as tumor growth inhibition at 30 mg/kg, ig administered daily for 10 days relative to control; assay type: functional, U-87MG ATCC; details: po, 240 h, read-out: TGI; in short: as §3
# [20] = molecular target: T2, Serine/threonine-protein kinase mTOR; assay: Potency index, ratio of AZD8055 IC50 to test compound IC50 for mTOR (unknown origin)
# [21] = Mean residence time in Beagle dog at 1 mg/kg, po administered as single dose via gavage; assay type: ADME, organism-based, Canis lupus familiaris; details: in vivo; in short: as §2
# [22] = molecular target: T1, Phosphatidylinositol 4,5-bisphosphate 3-kinase catalytic subunit alpha isoform; assay: Inhibition of PI3Kalpha in human U87MG cells assessed as reduction in AKT phosphorylation at T308 residue at 2 nM after 24 hrs by Western blot analysis relative to control; assay type: cell-based; in short: as §4
# T1 sequence (P42336 whole entry, canonical isoform): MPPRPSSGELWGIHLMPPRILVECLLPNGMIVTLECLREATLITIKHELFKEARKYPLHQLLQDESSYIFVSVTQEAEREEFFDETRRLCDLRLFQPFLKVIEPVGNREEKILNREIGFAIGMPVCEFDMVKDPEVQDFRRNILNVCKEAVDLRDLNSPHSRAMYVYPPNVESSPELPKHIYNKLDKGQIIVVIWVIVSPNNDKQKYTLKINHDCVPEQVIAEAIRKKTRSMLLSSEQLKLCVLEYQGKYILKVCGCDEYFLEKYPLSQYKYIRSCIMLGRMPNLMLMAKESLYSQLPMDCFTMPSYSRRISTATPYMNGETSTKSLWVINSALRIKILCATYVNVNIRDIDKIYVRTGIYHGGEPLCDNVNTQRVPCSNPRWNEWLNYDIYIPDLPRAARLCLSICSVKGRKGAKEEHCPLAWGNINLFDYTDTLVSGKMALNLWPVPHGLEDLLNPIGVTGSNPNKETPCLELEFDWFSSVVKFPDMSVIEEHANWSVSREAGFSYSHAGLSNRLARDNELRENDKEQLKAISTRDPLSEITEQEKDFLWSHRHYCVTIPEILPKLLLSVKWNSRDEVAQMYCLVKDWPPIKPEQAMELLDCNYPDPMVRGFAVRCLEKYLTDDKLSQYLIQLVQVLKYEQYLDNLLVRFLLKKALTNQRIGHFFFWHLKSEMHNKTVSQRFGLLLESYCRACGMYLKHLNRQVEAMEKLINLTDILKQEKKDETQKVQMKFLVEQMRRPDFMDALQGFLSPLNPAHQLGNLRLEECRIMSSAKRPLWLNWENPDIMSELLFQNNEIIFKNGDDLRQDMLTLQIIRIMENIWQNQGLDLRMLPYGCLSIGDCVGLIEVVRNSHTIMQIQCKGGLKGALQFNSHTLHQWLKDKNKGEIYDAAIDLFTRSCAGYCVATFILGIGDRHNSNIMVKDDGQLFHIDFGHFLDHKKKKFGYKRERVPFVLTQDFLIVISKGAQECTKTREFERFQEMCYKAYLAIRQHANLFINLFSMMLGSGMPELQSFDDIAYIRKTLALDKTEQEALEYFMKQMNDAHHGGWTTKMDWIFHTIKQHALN
Structure (SMILES),pIC50 [1],pIC50 (MCF7),pIC50 (U-87 MG [2]),pIC50 (PC-3),pIC50 (SK-OV-3 [3]),pIC50 [4],further results
COc1ccc(-c2ccc3c(N4CCOCC4)nc(C#N)nc3n2)cc1CO,5.59,< 6.00,6.04,< 6.00,6.18,7.49,–
CNC(=O)c1cccc(-c2ccc3c(N4CCOC[C@@H]4C)nc(C(C)(C)C)nc3n2)c1,5.89,7.51,7.49,6.96,7.23,7.14,–
COc1ccc(-c2ccc3c(N4CCOCC4)nc(CC#N)nc3n2)cc1CO,< 5.00,6.73,7.04,7.18,7.26,7.06,–
COc1ccc(-c2ccc3c(N4CCOCC4)nc(C(CO)CO)nc3n2)cc1CO,< 5.00,< 6.00,< 6.00,< 6.00,< 6.00,< 6.30,–
COc1ccc(-c2ccc3c(N4CCOC[C@@H]4C)nc(C(C)C)nc3n2)cc1CO,5.52,7.27,7.47,6.81,7.35,8.00,–
COc1ccc(-c2ccc3c(N4CCOCC4)nc(CS(C)(=O)=O)nc3n2)cc1CO,< 5.00,< 6.00,< 6.00,< 6.00,< 6.00,< 6.30,–
COc1ccc(-c2ccc3c(N4CCOC[C@@H]4C)nc(C(C)(C)C)nc3n2)cc1CO,6.40,8.22,8.49,7.64,8.15,8.70,Cmax [5]: 288 ng/mL; Activity (Mus musculus): Non-Toxic; inhibition [6]: Active; half-life [7]: 5.4 h; AUC(0-t) at 24 h [8]: 857 ng·h/mL; inhibition [9]: 100%; half-life at 50 µM [10]: 0.515 h; inhibition [11]: 100%; inhibition [12]: Dose-dependent effect; inhibition in vivo at 10 mg/kg (U-87 MG [13]): 64%; TGI (U-87 MG [14]): Dose-dependent effect; inhibition in vivo at 3 mg/kg (U-87 MG [15]): 28%; Ratio IC50 (SK-OV-3 [16]): 8; Ratio IC50 [17]: 10; CL free [18]: 28.1 µL/min/mg; inhibition in vivo at 30 mg/kg (U-87 MG [19]): 83%; Ratio IC50 [20]: 4; MRT [21]: 4.3 h; inhibition [22]: Active
COc1ccc(-c2ccc3c(N4CCOC[C@@H]4C)nc(C4CCOCC4)nc3n2)cc1CO,< 5.00,6.35,7.03,6.32,6.93,7.28,–
COc1ccc(-c2ccc3c(N4CCOC[C@@H]4C)nc(N4CCOC[C@@H]4C)nc3n2)cc1CO [AZD-8055],–,7.57,7.67,7.44,7.26,–,Cmax [5]: 228 ng/mL; half-life [7]: 4.5 h; AUC(0-t) at 24 h [8]: 787 ng·h/mL; half-life at 50 µM [10]: 0.35 h; inhibition in vivo at 10 mg/kg (U-87 MG [13]): 59%; CL free [18]: 28.6 µL/min/mg; MRT [21]: 3.1 h
COc1ccc(-c2ccc3c(N4CCOC[C@@H]4C)nc(C)nc3n2)cc1CO,< 5.00,7.11,7.04,7.18,7.31,7.02,–
COc1ccc(-c2ccc3c(N4CCOC[C@@H]4C)nc(CC(OC)OC)nc3n2)cc1CO,< 5.00,7.14,7.05,6.79,7.28,7.54,–
COc1ccc(-c2ccc3c(N4CCOCC4)nc(C(N)=O)nc3n2)cc1CO,5.49,< 6.00,6.09,< 6.00,6.19,7.32,–
COc1ccc(-c2ccc3c(N4CCOC[C@@H]4C)nc(C4=CCOCC4)nc3n2)cc1CO,< 5.00,6.65,7.07,6.67,6.90,7.52,–
COc1ccc(-c2ccc3c(N4CCOCC4)nc(CN)nc3n2)cc1CO,< 5.00,< 6.00,< 6.00,< 6.00,< 6.00,6.84,–

# Source: ChEMBL document CHEMBL4229417, “Design and synthesis of alkyl substituted pyridino[2,3-D]pyrimidine compounds as PI3Kα/mTOR dual inhibitors with improved pharmacokinetic properties and potent in vivo antitumor activity” (Bioorg Med Chem, 2018)
